Assay outcomes from PubChem.
D1 mod: allosteric modulators of human D1 dopamine receptor. HEK293 D1, CRE-luciferase, dopamine EC30 potentiation; actives deviate in either direction. B-score at 10 µM. actives 5.9% (n = 58,000). AID 641;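 active = luminescence count or its row- and column-corrected plate score outside the 99.7% band of the plate's sample wells, on either side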
WNV NS2B-NS3 inh: WNV NS2B-NS3 proteinase inhibition; actives 0.18% (n = 65,000); AID 577; P06935; WNV NS2B-NS3 protease, fluorogenic substrate Ex360/Em465; hits give low values; z-score (no concentration beside the values); in the data active = z-score below about -3
Target sequence (P06935 1371-1501 limits assumed): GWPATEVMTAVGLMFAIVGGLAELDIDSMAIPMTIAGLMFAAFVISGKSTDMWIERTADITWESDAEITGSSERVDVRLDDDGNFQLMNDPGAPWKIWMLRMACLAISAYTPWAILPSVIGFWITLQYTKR
Target sequence (P06935 1502-1679 limits assumed): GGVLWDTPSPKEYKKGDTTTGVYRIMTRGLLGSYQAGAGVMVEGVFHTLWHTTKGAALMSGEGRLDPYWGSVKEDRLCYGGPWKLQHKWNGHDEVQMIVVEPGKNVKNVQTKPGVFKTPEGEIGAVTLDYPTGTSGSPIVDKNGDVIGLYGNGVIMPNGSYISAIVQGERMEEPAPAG
hDAT+cocaine: changed human dopamine transporter uptake under cocaine IC80; LLC-PK1 hDAT cells, [14C]-dopamine uptake with cocaine IC80; actives deviate in either direction; actives 1.3% (n = 110,000); Q01959; B-score at 10 µM;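 active = Z score or B-score, a plate-position-corrected score, falls beyond the plate's 99.7% confidence bounds, in either direction; inactive = both scores lie inside the 99.7% bounds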;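 also: scored against the spread of the other compound wells on the same plate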
AP ELISA ortho: orthogonal test for alternative complement pathway inhibitors | actives 0.08% (n = 62,000) | AID 1235 | inhibition, % at 5 µM | Human serum alternative complement pathway, LPS-coated ELISA, C3 deposition; tested in compound mixtures;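 active = inhibition above 30% in each of the two pooled mixtures holding the compound, so the lower value exceeds 30%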;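 also: 0% = serum in Mg-EGTA without compound and 100% = EDTA serum blank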
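Test system: human serum alternative complement pathway, C3 deposition on LPS-coated wells; also added: Plate-bound LPS; doses: 5 µM per compound in ten-compound mixtures; schedule: 1 h at 37 °C; detection: Anti-C3 ELISA, OD 450 nm; evaluation: percent inhibition of C3 deposition onto LPS; repeats: two pool placements per compound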
D1 PAM confirm: confirmation of human D1 dopamine receptor allosteric modulators; luminescence at 10 µM; shares compounds with D1 mod; HEK293 D1 CRE-luciferase, dopamine EC30 potentiation; hits give high values; actives 88% (n = 2,200);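 active = luminescence in either of two replicates above the same-plate mean plus 3 SD of the low-dose dopamine control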
D1 ag no DA: D1 (human) signaling in absence of dopamine; HEK293 D1 CRE-luciferase, luminescence, no dopamine; hits give high values; shares compounds with D1 mod; luminescence at 10 µM; actives 0.8% (n = 1,900); in the data active = luminescence above about 3900
Isoprot counter: isoproterenol response counter-screen activity for D1 modulators | actives 63% (n = 2,200) | HEK293 D1 CRE-luciferase, isoproterenol EC30 counter-screen; hits give high values | luminescence at 10 µM | shares compounds with D1 mod;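 active = luminescence in either replicate above plate mean of wells with a partly effective reference agonist dose plus 3 SD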;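 also: isoproterenol raises cAMP through native beta-adrenoceptor Gs so signal bypasses D1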
* hit, by the source's call; . = no result shown. The full list was thinned out, with hits kept by preference.

SMILES	D1 mod	WNV NS2B-NS3 inh	hDAT+cocaine	AP ELISA ortho	D1 PAM confirm	D1 ag no DA	Isoprot counter
CCc1nnc(NC(=O)CSc2nc3cccnc3n2Cc2ccccc2)s1	.	.	0.133	.	.	.	.
Cc1cc(SCC#N)n2nc(C)c(-c3ccccc3)c2n1	14*	-1.28	-1.45	15.3	14516*	1608	5404*
NC(=O)c1sc2nc(-c3ccco3)ccc2c1N	.	.	-0.15	.	.	.	.
CCOc1ccc(OCC)c2sc(C)nc12	10.8*	-0.18	-0.462	6.9	20256*	1572	3568*
CN1CCN(c2nc3c(c(=O)[nH]c(=O)n3C)n2CCCSc2ncccn2)CC1	-0.345	-0.28	0.755	17.9	.	.	.
CC(C)[C@@H](C(=O)N1CCNCC1)n1cc(CCO)nn1	.	.	-0.98	.	.	.	.
Cc1cc(NC(=O)C2CCCCC2)n(-c2nc3ccccc3[nH]2)n1	.	.	-0.314	.	.	.	.
O=C(NCc1ccc2c(c1)OCO2)C1CCC(CNc2c(N3CCCC3)c(=O)c2=O)CC1 (stereo unspecified)	2.3*	-0.6	.	23.0	5332	1668	2728
Cn1c2c(c(=O)n(C)c1=O)C(c1ccccc1OC(F)F)C1=C(CCCC1=O)N2 (stereo unspecified)	0.11	0.33	0.669	5.6	.	.	.
CCOC(=O)c1ccc(Oc2nc(NC)nc(OC)n2)cc1	3.76*	-0.17	-0.0669	10.1	9704*	1500	3236*
N#CC1=C(N)N(c2ccccc2)C2=C(C(=O)CCC2)C1c1cccs1 (stereo unspecified)	3.18*	-0.12	-0.00879	-4.3	7976*	1556	3880
O=S(=O)(NC12CC3CC(CC(C3)C1)C2)c1ccc(F)cc1	.	.	-1.32	.	.	.	.
COCCNc1oc(-c2ccc(C)cc2)nc1C#N	5.06*	-0.46	.	-4.4	5796*	1872	2756
CN(C)S(=O)(=O)c1ccc(NC(=O)c2ccccn2)cc1	-1.07	0.36	-0.875	5.5	.	.	.
CCn1c2ccccc2c2nc3ccccc3nc21	5.61*	-0.55	0.222	14.9	15700*	.	2608
O=C(CN1CCN(Cc2ccccc2F)C1=O)NCc1ccco1	.	.	-0.121	.	.	.	.
O=C(N/C(=C/c1ccco1)C(=O)N1CCCCC1)c1cccs1	.	.	-0.737	.	.	.	.
COc1ccc(-c2cc(C(=O)N3CCCCC3)no2)cc1OC	9.48*	-0.49	-0.339	5.1	14812*	.	3656*
CNC(=O)CN(C)S(=O)(=O)c1ccc(F)cc1	.	.	1.07	.	.	.	.
CC(C)(C)Nc1nc(NC(C)(C)C)nc(-n2ccnc2)n1	5.69*	0.95	-1.05	9.4	17956*	2972	3732*
CC(C)(C)C(=O)NCCc1nc2ccccc2n1CC(=O)c1ccc(Cl)cc1	.	.	0.294	.	.	.	.
Cc1cc(C)n(-c2nc(NC(C)(C)C)nc(NC(C)(C)C)n2)n1	0.589	-0.56	0.205	7.3	.	.	.
COc1ccc(C(OC(=O)c2cccs2)C(=O)NCC2CCCO2)cc1 (stereo unspecified)	.	.	0.0637	.	.	.	.
Cc1ccc(Nc2nc(N)nc(CC#N)n2)cc1	6.62*	-0.64	-0.582	6.5	14616*	.	3112*
COc1ccc(-c2cc(=O)c3ccccc3n2C)cc1	.	.	0.0385	.	.	.	.
CN(C)CCNC(=O)COc1cccc(Cl)c1	0.298	0.78	-0.157	11.4	.	.	.
Cc1nc2cccc(C(=O)NC3CCCCC3)c2o1	14.1*	-0.2	-0.104	4.5	19668*	.	3692*
COc1ccc(Cc2nn3c(-c4cc(OC)c(OC)c(OC)c4)nnc3s2)cc1	4.66*	-0.49	0.735	29.2	8960*	1520	3956*
CNc1oc(-c2ccccc2)nc1C#N	7.41*	-0.85	-7.84*	15.3	11304*	1648	3240*
